# Most compounds without a hit are left out; they make up all but 4.6% or so of the library.
# OX1R antag-1 – blocks the human orexin 1 receptor | O43613 | CHO/OX1R cells, Fluo-8 calcium fluorescence, orexin A | inhibition, % at 5 µM | actives 0.43% (n = 330,000) | AID 434989;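 active means inhibition above its plate's threshold, mean inhibition of all tested compounds on the plate plus 3 SD, cut at about 37% in these data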;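 further: 0% = orexin A challenge wells and 100% = SB-334867-A antagonist wells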
# CHO parental Ca – counter-screen for OX1R antagonists: effect in parental CHO cells; parental CHO-K1, ATP-induced calcium, Fluo-8 fluorescence; inhibition, % at 5.6 µM; actives 0.63% (n = 330,000);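 active means inhibition above that plate's mean sample inhibition plus 3 SD, cut at about 26% in these data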;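 further: 0% = ATP-challenged DMSO wells and 100% = DMSO wells without ATP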
#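 Measured by: calcium-sensitive Fluo-8 fluorescence / Test system: CHO parental line / Controls: ATP-challenged DMSO wells low, unchallenged DMSO wells high / Measure: % inhibition / Compound: single nominal dose of 5.6 µM per compound / Replicates: single well per compound, no replicates / Reagent: ATP as calcium-mobilizing challenge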
# TAAR1 agonist – human TAAR1 agonism | CHO RD-HGA16 TAAR1, Fluo-8 calcium fluorescence; vehicle wells 0%, saturating PEA agonist 100% | activation, % at 3 µM | actives 0.99% (n = 360,000);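 active means activation above the mean activation of all test compounds in the run plus 3 SD, cut at about 38% in these data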
# Target sequence (Q96RJ0 whole entry, looked up): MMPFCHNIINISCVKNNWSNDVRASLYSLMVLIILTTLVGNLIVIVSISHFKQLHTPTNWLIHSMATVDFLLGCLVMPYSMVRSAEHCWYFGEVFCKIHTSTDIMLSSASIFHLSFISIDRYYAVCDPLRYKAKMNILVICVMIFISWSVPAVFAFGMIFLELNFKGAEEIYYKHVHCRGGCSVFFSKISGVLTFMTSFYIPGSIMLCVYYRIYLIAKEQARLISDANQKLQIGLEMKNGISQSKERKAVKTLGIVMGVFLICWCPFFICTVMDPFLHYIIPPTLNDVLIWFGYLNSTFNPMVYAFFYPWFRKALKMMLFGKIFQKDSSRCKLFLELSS
#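 Test system: RD-HGA16 (CHO) cells co-expressing Gα16 and hTAAR1 | Doses: Single dose, 3 µM | Schedule: 17-24 h seeding, 75 min 37 °C dye, 30 min RT | Evaluation: % activation from peak over basal fluorescence ratio, DMSO-to-PEA scaled | Technique: Kinetic Fluo-8 calcium fluorescence | Benchmarks: Low control DMSO, high control PEA (EC100)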
# GPR7 antagonist – antagonists of human GPR7 (neuropeptides B/W receptor 1) | P48145 | GPR7-expressing cells, fluorescence antagonist assay | inhibition, % at 4.4 µM | actives 1.1% (n = 290,000) | AID 1861; in the data active means inhibition above about 16%, passing the limit was not always enough;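 further: cells stimulated with the agonist NPW; 0% = agonist with vehicle and 100% = vehicle without agonist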
# Target sequence (P48145 whole entry, looked up): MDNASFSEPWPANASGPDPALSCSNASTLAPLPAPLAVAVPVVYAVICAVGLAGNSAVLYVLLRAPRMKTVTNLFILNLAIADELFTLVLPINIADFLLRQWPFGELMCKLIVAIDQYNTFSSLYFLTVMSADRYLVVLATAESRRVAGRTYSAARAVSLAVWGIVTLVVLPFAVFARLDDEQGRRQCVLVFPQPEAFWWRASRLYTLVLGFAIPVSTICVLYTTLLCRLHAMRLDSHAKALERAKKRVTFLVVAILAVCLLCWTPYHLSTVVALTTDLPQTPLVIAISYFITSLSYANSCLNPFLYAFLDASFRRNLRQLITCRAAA
# TAAR1 antag – human TAAR1 antagonism. inhibition, % at 3 µM. actives 1.5% (n = 360,000). CHO RD-HGA16 TAAR1, Fluo-8 calcium fluorescence, antagonist;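 active means inhibition above a per-plate cutoff, the mean inhibition of test compounds on that plate plus 3 SD, cut at about 49% in these data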;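 further: 0% = DMSO plus EC80 beta-PEA response and 100% = DMSO alone without agonist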
#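 Test system: RD-HGA16 CHO cells with stable hTAAR1 and Gα16 / Probe or stimulus: EC80 β-phenethylamine stimulus / Times: seeding 17-24 h prior, 75-min 37 °C, 30-min RT dye loading / Detection: Fluo-8 calcium-sensitive fluorescence / Read-out basis: % inhibition scaled between DMSO and EC80 PEA controls / Repeats: singlicate, one well per test compound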
# OX1R antag-2 – antagonists of human orexin 1 receptor (OX1R) | O43613 | OX1R-expressing cells, FRET antagonist read-out | inhibition, % at 6.6 µM | AID 485270 | actives 1.8% (n = 330,000); in the data active means inhibition mostly above about 38%, no sharp cut-off; inactive means mostly below about 40%;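 further: 0% = agonist challenge alone and 100% = reference antagonist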
# OX1R HTRF conf – confirmation of human orexin 1 receptor antagonists, HTRF format. shares compounds with OX1R antag-2. OX1R-expressing cells, HTRF antagonist assay. inhibition, % at 6.6 µM. actives 49% (n = 1,800). AID 492964; in the data active means inhibition above about 55%;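 further: CHO cells expressing OX1R stimulated with orexin A at about EC80; 0% = agonist challenge alone and 100% = reference antagonist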
# CHO-K1 HTRF – counter-screen for OX1R antagonists: effect in parental CHO-K1 cells | shares compounds with OX1R antag-2 | HTRF counterscreen | inhibition, % at 6.6 µM | actives 48% (n = 1,800); in the data active means inhibition above about 17%;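 further: 0% = agonist challenge with vehicle and 100% = vehicle alone without agonist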
# * marks the source's active call; other numbers are inactive results; x = no result shown; + = active, no number.
SMILES,OX1R antag-1,CHO parental Ca,TAAR1 agonist,GPR7 antagonist,TAAR1 antag,OX1R antag-2,OX1R HTRF conf,CHO-K1 HTRF
CCCn1c(/C=C/c2ccccc2)nc2ccccc21,-34.1,-29.7,3.1,-0.3,0.6,12.5,x,x
COc1cc(/C=C/c2sc3ccccc3[n+]2CCCS(=O)(=O)[O-])ccc1O,9.3,5.7,8.9,15.6,1.1,86.2*,58.9*,99.1*
COC(=O)c1ccc(NC(=O)CSc2nnc(C)n2CC2CCCO2)cc1 (stereo not given),-4.3,-13.8,1.6,-12.5,-18.6,89.1*,13.5,4.1
COC(=O)c1cc(Nc2cc(C)c3ccc(O)cc3n2)cc(C(=O)OC)c1,-4.0,7.9,1.5,-3.5,23.3,16.4,x,x
O=C1C2C3c4ccccc4C(c4ccccc43)C2C(=O)N1c1ccncc1 (stereo not given),x,x,1.1,-1.9,19.8,x,x,x
CCN(CC)C(=O)C1CCCN(C(=O)c2oc3ccc(C)cc3c2C)C1 (stereo not given),-23.9,-22.0,-1.4,-18.9,-17.0,20.1,x,x
CNC(=O)c1c(NC(=O)c2ccco2)sc2c1CCC2,-14.1,7.0,0.1,-23.9,-15.2,78.1*,45.0,1.4
Cc1cc(OCC(=O)NCCc2c[nH]c3ccccc23)c2c(C)c(C)c(=O)oc2c1,-32.4,-7.9,1.3,0.5,43.8,86.0*,32.7,5.1
COC(=O)c1c(=O)n(O)c2ccc(OC)cc2[n+]1[O-],-12.3,-10.6,x,-6.0,x,87.9*,33.1,47.3*
Cc1[nH]c2ccccc2c1/C=C/c1nc2ccccc2c(=O)[nH]1,-24.6,3.0,4.3,-6.3,-3.8,86.8*,74.9*,12.2
Cc1cc(F)ccc1S(=O)(=O)N1CCCOC1CNC(=O)C(=O)NCCc1ccco1 (stereo not given),x,x,2.1,x,-13.3,x,x,x
CC(C)C1NC(C(=O)O)Cc2c1[nH]c1ccccc21 (stereo not given),-13.9,-0.5,2.0,-4.3,10.4,8.0,x,x
O=[N+]([O-])c1cccc(-c2ccc3nnc(SCc4ccccn4)n3n2)c1,-17.6,-11.3,2.8,-5.5,-7.4,77.0*,45.5,35.6*
COc1cccc(NS(=O)(=O)c2ccc3c(c2)CCN3C(C)=O)c1,-7.6,4.8,3.9,-1.3,6.6,2.0,x,x
Cc1ccc(C(C)C)c(OCC(=O)NNC(=O)C2CSC3(C)CCC(=O)N23)c1 (stereo not given),x,x,2.0,x,-5.0,x,x,x
NC(=O)c1cc(N)ccc1N1CCCC1,-12.0,-8.1,1.1,-15.6,4.6,87.0*,53.6,19.0*
Cc1ccc2nc(-c3ccc(NC(=O)CN(c4ccccc4C)S(C)(=O)=O)cc3)sc2c1,-0.8,27.1,0.8,0.5,33.5,12.1,x,x
CC1CCCCC1NC(=O)COc1cccnc1[N+](=O)[O-] (stereo not given),11.7,-11.6,2.3,x,5.1,12.8,x,x
CCC(=O)N1CCc2cc(-c3csc(NC(=O)c4ccco4)n3)ccc21,22.1,-9.1,3.2,-2.4,26.2,93.7*,65.6*,8.6
c1ccc(-c2cnn3nnnc3n2)cc1,-2.4,-7.7,16.6,-2.8,9.8,+,71.2*,115.1*
CCCCC(=O)N/N=C/c1ccc(-c2ccc([N+](=O)[O-])cc2)o1,-18.6,-7.8,-2.1,-6.2,-9.6,102.5*,29.9,-15.2
COC(=O)[C@]12C[C@H](CC(=O)NCC3CCCCC3)C(=O)N(CCc3ccc(OC)c(OC)c3)C1=C[C@H](C(C)(C)C)O[C@@H]2C,x,x,-1.9,x,-4.5,x,x,x
COc1ccc(CC(N)c2csc(NC(=O)Nc3ccc(OC)cc3)n2)cc1 (stereo not given),x,x,24.6,x,25.9,x,x,x
COc1cc2cc(CCOC(=O)c3ccc(C#N)cc3)oc(=O)c2cc1OC,-20.7,-24.6,14.4,x,21.7,5.3,x,x
COCc1nnc(NC(=O)c2cc(C(=O)OC)cc([N+](=O)[O-])c2)s1,-8.1,-4.5,9.3,-10.9,-2.5,90.3*,42.1,46.4*
SMILES,OX1R antag-1,CHO parental Ca,TAAR1 agonist,GPR7 antagonist,TAAR1 antag,OX1R antag-2,OX1R HTRF conf,CHO-K1 HTRF
N=c1c(C(=O)NCc2ccc(F)cc2)cc2c(=O)n3ccccc3nc2n1CCCN1CCOCC1,-1.8,0.2,2.0,4.7,-23.5,82.3*,65.2*,34.6*
COc1ccc(NC(=O)CCNS(=O)(=O)c2cccc3nsnc23)cc1OC,-4.4,-1.1,3.1,-7.2,1.6,84.2*,30.0,24.7*
COc1ccccc1NC(=O)c1ccccc1C(=O)Nc1ccccc1OC,-20.6,-13.9,2.5,-11.3,21.8,22.4,x,x
COc1ccc(NS(=O)(=O)c2ccc(C)c(C(=O)NCC(c3ccco3)N3CCCCC3)c2)cc1 (stereo not given),-25.0,-7.4,6.6,x,-19.1,6.1,x,x
O=[N+]([O-])c1ccc(C[n+]2ccc(Cc3ccccc3)cc2)cc1,-15.0,-0.7,6.4,2.7,-1.3,111.5*,72.5*,48.1*
O=C(/C=C\c1ccco1)Nc1nc(-c2ccccc2)cs1,-8.6,-6.1,0.8,-2.6,-42.2,9.5,x,x
Cc1onc(-c2ccccc2)c1C(=O)N[C@@H]1C(=O)N2C1SC(C)(C)[C@@H]2C(=O)O (stereo not given in full),x,x,0.7,x,-9.9,x,x,x
COc1ccc(CCNC(=O)CSc2nnc(-c3ccccc3)o2)cc1OC,-20.0,-3.7,1.5,x,-9.9,11.9,x,x
CCn1c(C)[n+](CCOC(C)=O)c2cc(Cl)c(Cl)cc21,-8.6,3.5,-0.3,-5.5,-5.2,87.6*,24.4,4.8
COc1cc(-c2nc3ccccn3c2N)ccc1O,-16.8,-11.0,1.3,4.0,2.7,16.2,x,x
COc1ccc(OC)c(NC(=O)CSCc2cnn(-c3ccccc3)c2-n2cccc2)c1,17.8,-23.8,2.8,3.4,12.8,78.0*,76.9*,1.5
O=S(=O)(c1cccc2nsnc12)N1CCOCC1,-9.1,-14.7,1.1,-4.9,-5.2,92.0*,49.9,38.2*
COc1ccc(N(C)S(=O)(=O)c2cccc(C(=O)N3CCN(c4cccc(C)c4C)CC3)c2)cc1,x,x,-0.4,x,-18.6,x,x,x
CCn1cc(CNC(=O)c2ccc3nc(Cc4ccc(OC)cc4)oc3c2)cn1,2.1,-9.7,6.8,3.7,7.7,24.0,x,x
Cc1cc(-n2c(=O)c(C#N)cc3c(=O)n4ccccc4nc32)no1,-16.6,-8.3,0.5,-6.2,-7.2,127.9*,46.2,74.9*
Cc1ncc(CO)c2cc(C(N)=O)c(=Nc3ccccc3)oc12,-19.2,-12.5,9.1,6.1,1.5,150.2*,31.0,41.6*

# Assay outcomes as filed in PubChem.
